# In ChEMBL document CHEMBL1155459, “On-bead screening of a combinatorial fumaric acid derived peptide library yields antiplasmodial cysteine protease inhibitors with unusual peptide sequences” (J Med Chem, 2009):
# Activity calls are given as the source filed them. No cut-off for these calls is given here. Square brackets hold non-standard residues; d marks the D form. Peptide text beside a SMILES is read from it. * marks the point of attachment. Fumaroyl(GlyGlyPheOH) = O=C(/C=C/C(=O)*)NCC(=O)NCC(=O)N[C@@H](Cc1ccccc1)C(=O)O; Chg = N[C@H](C(=O)O)C1CCCCC1; Dap = NC[C@H](N)C(=O)O
# What was measured:
# [1] = target: Rhodesain (Trypanosoma brucei rhodesiense) (UniProt Q95PM0); assay: Inhibition of Trypanosoma brucei rhodesiense recombinant rhodesain at 200 uM
# Chain of Rhodesain (Trypanosoma brucei rhodesiense) (Q95PM0 1-450): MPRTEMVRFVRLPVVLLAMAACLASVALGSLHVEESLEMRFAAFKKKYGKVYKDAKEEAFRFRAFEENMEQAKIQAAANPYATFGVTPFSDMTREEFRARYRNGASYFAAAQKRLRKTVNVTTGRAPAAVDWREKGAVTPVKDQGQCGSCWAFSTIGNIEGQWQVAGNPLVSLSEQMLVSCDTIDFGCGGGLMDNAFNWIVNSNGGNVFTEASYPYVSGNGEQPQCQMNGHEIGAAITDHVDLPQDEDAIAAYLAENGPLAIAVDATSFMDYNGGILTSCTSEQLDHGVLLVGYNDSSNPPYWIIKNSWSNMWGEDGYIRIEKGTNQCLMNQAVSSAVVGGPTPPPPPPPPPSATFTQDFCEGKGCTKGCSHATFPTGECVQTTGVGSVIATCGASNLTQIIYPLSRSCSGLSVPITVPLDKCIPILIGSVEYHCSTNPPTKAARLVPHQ
# Cathepsin B [2] = target: T1, Cathepsin B (Homo sapiens, UniProt P07858); assay: Inhibition of human liver cathepsin B at 100 uM
# Plasmodium falciparum [3] = assay: Inhibition of Plasmodium falciparum recombinant falcipain-2 expressed in Escherichia coli at 100 uM after 20 min by spectrofluorometry
# How it was run: (§1)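 Single-point screen at 100 μM inhibitor (final). Recombinant enzyme in 50 mM acetate pH 5.5, 5 mM EDTA, 200 mM NaCl, 5 mM DTT, 10% DMSO final; Cbz-Phe-Arg-AMC 40 μM (or Cbz-Leu-Arg-AMC 25 μM) hydrolysis followed by fluorescence (ex 380/em 460 nm). % inhibition = 100(1 − vi/vc) from progress-curve slopes vs DMSO control; at least two independent assays.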
# [4] = target: Rhodesain (Trypanosoma brucei rhodesiense) (UniProt Q95PM0); assay: Inhibition of Trypanosoma brucei rhodesiense recombinant rhodesain at 100 uM; how it was run: as §1
# Procathepsin L = Procathepsin L (Bos taurus, UniProt P25975); assay: Inhibition of bovine spleen cathepsin L
# Chain of Procathepsin L (P25975 whole entry): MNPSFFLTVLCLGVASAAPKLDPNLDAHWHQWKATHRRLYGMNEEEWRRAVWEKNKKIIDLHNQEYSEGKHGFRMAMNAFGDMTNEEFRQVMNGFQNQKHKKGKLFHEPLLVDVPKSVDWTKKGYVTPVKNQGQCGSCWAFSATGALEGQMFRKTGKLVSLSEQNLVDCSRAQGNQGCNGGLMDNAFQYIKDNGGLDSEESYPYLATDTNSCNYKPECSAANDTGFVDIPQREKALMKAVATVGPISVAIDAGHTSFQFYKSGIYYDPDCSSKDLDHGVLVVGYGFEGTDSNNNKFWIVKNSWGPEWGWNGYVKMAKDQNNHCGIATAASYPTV
# How it was run: (§2)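 Cathepsin L (bovine spleen) or B (human liver) hydrolysis of Cbz-Phe-Arg-AMC (40 μM) followed by fluorescence for 5-10 min without preincubation at 0.1-80 μM inhibitor, 10% DMSO final.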
# [5] = Inhibition of Plasmodium falciparum recombinant falcipain-2 expressed in Escherichia coli […] using Cbz-Leu-Arg-AMC as substrate by spectrofluorometry
# [6] = target: Rhodesain (Trypanosoma brucei rhodesiense) (UniProt Q95PM0); assay: Inhibition of Trypanosoma brucei rhodesiense rhodesain after 12 hrs by fluorescence spectroscopy-based on-bead assay; parameters: concentration or dose not given beside the values; conditions: concentration not given here
# How it was run: (§3)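 Library members on resin (PEGA, theoretical loading 0.40 mmol/g; added as DMSO suspension, 0.64 mM final inhibitor) preincubated with enzyme 12 h, then Cbz-Phe-Arg-AMC 40 μM added; AMC release followed by fluorescence (ex 380/em 460 nm). Kinetics compared with inhibitor-free amino-PEGA resin.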
# [7] = Inhibition of Plasmodium falciparum falcipain-2 after 12 hrs by fluorescence spectroscopy-based on-bead assay; parameters: concentration or dose not given beside the values; conditions: concentration not given here; how it was run: as §3
# Rhodesain = Rhodesain (Trypanosoma brucei rhodesiense, UniProt Q95PM0); assay: Inhibition of Trypanosoma brucei rhodesiense recombinant rhodesain
# Chain of Rhodesain (Q95PM0 whole entry): as the sequence (Q95PM0 1-450) above
# Cathepsin B [8] = target: T1, Cathepsin B; assay: Inhibition of human liver cathepsin B; how it was run: as §2
# Plasmodium falciparum [9] = assay: Antiplasmodial activity against Plasmodium falciparum FCBR by fluorometric method; format: functional, organism-based, FCBR/Columbia
# [10] = Inhibition of Plasmodium falciparum recombinant falcipain-2 expressed in Escherichia coli after 20 min using Cbz-Phe-Arg-AMC as substrate by spectrofluorometry; conditions: in the assay text read “over 5-10 min” for “after 20 min”
# How it was run: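 Continuous assay without preincubation. Recombinant falcipain-2 in 50 mM acetate pH 5.5, 5 mM EDTA, 200 mM NaCl, 5 mM DTT, 10% DMSO final; Cbz-Phe-Arg-AMC (40 μM, Km 21.5 μM) or Cbz-Leu-Arg-AMC (25 μM, Km 8.4 μM). Fluorescence monitored 5-10 min at 0.1-80 μM inhibitor. Ki from Dixon plot, corrected to zero substrate; at least two independent assays.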
# Cathepsin B [11] = target: T1, Cathepsin B; assay: Inhibition of human liver cathepsin B at 200 uM measured after dialysis
# How it was run: (§4)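 Human liver cathepsin B activity measured with 200 μM inhibitor before and after 3 h of continuous dialysis against assay buffer, to test reversibility.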
# [12] = tested on: Trypanosoma brucei brucei; assay: Antitrypanosomal activity against Trypanosoma brucei brucei; format: functional, organism-based
# Cathepsin B [13] = target: T1, Cathepsin B; assay: Inhibition of human liver cathepsin B at 200 uM measured before dialysis; how it was run: as §4
# [14] = Inhibition of Plasmodium falciparum falcipain-2 by fluorescence enzyme assay
# [15] = Plasmodium falciparum, FCBR/Columbia, read-out: IC50
SMILES,inhibition [1] [%],inhibition (Cathepsin B [2]),inhibition (Plasmodium falciparum [3]) [%],inhibition [4] [%],Ki (Procathepsin L) [µM],Ki [5] [µM],inhibition [6] [%],inhibition [7] [%],Ki (Rhodesain) [µM],Ki (Cathepsin B [8]) [µM],IC50 (Plasmodium falciparum [9]),Ki [10] [µM],IC50 (Plasmodium falciparum [9]; [15]) [µM],inhibition (Cathepsin B [11]) [%],IC50 [12],inhibition (Cathepsin B [13]) [%],Ki [14] [µM],"IC50 ([12]; Trypanosoma brucei, read-out: IC50) [µM]"
N=C(N)c1ccc(OCCCCCOc2ccc(C(=N)N)cc2)cc1,28,,,,,,,,,,,,,,,,,
CC(C)C[C@H](NC(=O)[C@H](C)NC(=O)/C=C/C(=O)N[C@@H](C)C(=O)NCC(=O)N[C@@H](Cc1ccccc1)C(=O)O)C(=O)N[C@@H](CC(C)C)C(=O)N[C@H](C(N)=O)C(C)C (HELM PEPTIDE1{[C[C@H](NC(=O)/C=C/C(=O)[*:2])C(=O)NCC(=O)N[C@@H](Cc1ccccc1)C(=O)O].A.L.L.V.[am]}$$$$V2.0),,45%,86,96,33.6,9.5,67,58,1.3,,,,,,,,,
CC(C)C[C@H](NC(=O)[C@H](C)NC(=O)/C=C/C(=O)NCC(=O)NCC(=O)N[C@@H](Cc1ccccc1)C(=O)O)C(=O)N[C@@H](CC(C)C)C(=O)N[C@H](C(N)=O)C(C)C (HELM PEPTIDE1{[O=C(/C=C/C(=O)[*:2])NCC(=O)NCC(=O)N[C@@H](Cc1ccccc1)C(=O)O].A.L.L.V.[am]}$$$$V2.0),,38%,73,99,30.7,,65,55,1,,,,,,,,,
CC(C)C[C@H](NC(=O)[C@H](Cc1ccccc1)NC(=O)/C=C/C(=O)NCC(=O)NCC(=O)N[C@@H](Cc1ccccc1)C(=O)O)C(=O)N[C@@H](CC(C)C)C(=O)N[C@H](C(N)=O)C(C)C (HELM PEPTIDE1{[O=C(/C=C/C(=O)[*:2])NCC(=O)NCC(=O)N[C@@H](Cc1ccccc1)C(=O)O].F.L.L.V.[am]}$$$$V2.0),,73%,100,68,34.8,,69,69,0.2,22.9,Not Active,0.8,,,,,,
CC(C)[C@H](NC(=O)[C@H](C)NC(=O)[C@@H](NC(=O)[C@H](CC(N)=O)NC(=O)/C=C/C(=O)NCC(=O)NCC(=O)N[C@@H](Cc1ccccc1)C(=O)O)C1CCCCC1)C(N)=O (HELM PEPTIDE1{[O=C(/C=C/C(=O)[*:2])NCC(=O)NCC(=O)N[C@@H](Cc1ccccc1)C(=O)O].N.[O=C([C@@H](N[*:1])C1CCCCC1)[*:2]].A.V.[am]}$$$$V2.0),,78%,79,98,,,26,73,0.4,22.2,,12.2,75,,,,,
CC(C)[C@H](NC(=O)[C@@H](NC(=O)[C@@H](NC(=O)[C@H](CC(N)=O)NC(=O)/C=C/C(=O)NCC(=O)NCC(=O)N[C@@H](Cc1ccccc1)C(=O)O)C1CCCCC1)C(C)C)C(N)=O (HELM PEPTIDE1{[O=C(/C=C/C(=O)[*:2])NCC(=O)NCC(=O)N[C@@H](Cc1ccccc1)C(=O)O].N.[O=C([C@@H](N[*:1])C1CCCCC1)[*:2]].V.V.[am]}$$$$V2.0),,100%,90,96,37.5,,46,61,0.08,1.4,,5.2,32,73,Not Active,74,,
CC(C)[C@H](NC(=O)[C@@H](NC(=O)[C@@H](NC(=O)[C@H](CCC(N)=O)NC(=O)/C=C/C(=O)NCC(=O)NCC(=O)N[C@@H](Cc1ccccc1)C(=O)O)C1CCCCC1)C(C)C)C(N)=O (HELM PEPTIDE1{[O=C(/C=C/C(=O)[*:2])NCC(=O)NCC(=O)N[C@@H](Cc1ccccc1)C(=O)O].Q.[O=C([C@@H](N[*:1])C1CCCCC1)[*:2]].V.V.[am]}$$$$V2.0),,81%,83,99,,,53,51,0.08,,,1.5,27,,Not Active,,,
"CC(=O)NC[C@H](NC(=O)/C=C/C(=O)NCC(=O)NCC(=O)N[C@@H](Cc1ccccc1)C(=O)O)C(=O)N[C@@H](CC(C)C)C(=O)N[C@@H](C)C(=O)N[C@H](C(N)=O)C(C)C (HELM PEPTIDE1{[O=C(/C=C/C(=O)[*:2])NCC(=O)NCC(=O)N[C@@H](Cc1ccccc1)C(=O)O].[O=C([C@H](CN[*:3])N[*:1])[*:2]].L.A.V.[am]}|PEPTIDE2{[ac]}$PEPTIDE1,PEPTIDE2,2:R3-1:R2$$$V2.0)",,inactive,18,30,20.8,,32,32,,,,,,,,,,
"CC(=O)NC[C@H](NC(=O)/C=C/C(=O)NCC(=O)NCC(=O)N[C@@H](Cc1ccccc1)C(=O)O)C(=O)N[C@@H](CC(C)C)C(=O)N[C@@H](CC(C)C)C(=O)N[C@H](C(N)=O)C(C)C (HELM PEPTIDE1{[O=C(/C=C/C(=O)[*:2])NCC(=O)NCC(=O)N[C@@H](Cc1ccccc1)C(=O)O].[O=C([C@H](CN[*:3])N[*:1])[*:2]].L.L.V.[am]}|PEPTIDE2{[ac]}$PEPTIDE1,PEPTIDE2,2:R3-1:R2$$$V2.0)",,inactive,79,87,40,11.8,60,54,1.8,,,,,,,,,
CC(=O)NC[C@H](NC(=O)/C=C/C(=O)NCC(=O)NCC(=O)N[C@@H](Cc1ccccc1)C(=O)O)C(=O)N[C@H](C(=O)N[C@@H](C)C(=O)N[C@H](C(N)=O)C(C)C)C1CCCCC1 ({Fumaroyl(GlyGlyPheOH)}-[Dap](Ac)[Chg]AV-NH2),,83%,83,95,,,25,23,0.3,12.4,,7,22,,Not Active,,,
CC(C)C[C@H](NC(=O)[C@H]1O[C@@H]1C(=O)O)C(=O)NCCCCN=C(N)N [E-64],,,,,,,,,,,,,,,,,0.29,
NCCCC(N)(C(=O)O)C(F)F (centres undefined) [EFLORNITHINE],,,,31,,,,,,,,,,,,,,30.7
